Assay [1] relates to epidermoid carcinoma (KB, ATCC number CCL-17). The experiment in a line: MTT cytotoxicity assay, KB cells. Format: cell-based. The conditions noted are these: Homo sapiens, 72 h, read-out: IC50 KB. An outline of the steps: (§1)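 Log-phase cells in DMEM with 7–10% FBS and penicillin/streptomycin (37 °C, 5% CO2) seeded at 3 × 10^4 cells per mL. Exposed 3 days to test compound in DMSO at 1.00, 0.25, 0.0625 and 0.0156 μg mL−1. MTT (5 mg mL−1 stock in 0.1 M PBS, pH 7.4) added for 4 h at 37 °C; formazan dissolved in DMSO, absorbance at 540 nm. Growth inhibition calculated relative to untreated controls.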

The test system of assay [2] is lung (A549) cancer cell line. Nature of the assay: MTT cytotoxicity assay, A549 cells. Format: cell-based. The conditions noted are these: Homo sapiens, A549, 72 h, read-out: IC50 A549. An outline of the steps:
as §1
Background: Tetrazolium assays rely on reduction of a dye to a coloured formazan, in cell work by metabolically active cells.

The subject of assay [3] is human embryonic kidney (HEK-293, ATCC number CRL-1573) cell line. Nature of the assay: MTT cytotoxicity assay, Hek-293 cells. Format: cell-based. The conditions noted are these: HEK293, 72 h, read-out: IC50 Hek-293. An outline of the steps:
as §1

Assay [4] has as its system breast (MCF7, HTB-22™) cancer cell line. The experiment in a line: MTT cytotoxicity assay, MCF7 cells. In kind it is cell-based. The conditions noted are these: Homo sapiens, MCF7, 72 h, read-out: IC50 MCF7. In outline:
as §1

The subject of assay [5] is hepatocellular carcinoma (HepG2, ATCC number HB-8065). Nature of the assay: MTT cytotoxicity assay, HepG2 cells. Format: cell-based. The conditions noted are these: Homo sapiens, HepG2, 72 h, read-out: IC50 HepG2. In outline:
as §1

Assay [6] relates to SK-Lu-1 cells. Nature of the assay: Annexin V FITC and PI flow cytometry assay for apoptosis. Format: cell-based, human. The conditions noted are these: 24 h; for % Necrotic cells: Annexin-V/PI (Q2-1); for % Late apoptosis cells: Annexin-V/PI (Q2-2); for % Early apoptosis cells: Annexin-V/PI (Q2-4); for % Total apoptosis cells: early + late. An outline of the steps: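 SK-LU-1 cells (3 × 10^5 per 25 cm2 flask; DMEM, 7–10% FBS, penicillin/streptomycin, 37 °C, 5% CO2) exposed 24 h to test compound. Controls: DMSO 0.5%, ellipticine 1.3 μM, vincristine 0.4 and 4 μM. Cells were harvested, washed in cold PBS and resuspended in annexin-binding buffer. They were stained with FITC-annexin V plus PI (100 μg mL−1 working solution) for 15 min at room temperature, then diluted and analysed by flow cytometry.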
A general note: In flow cytometry, cells or beads pass a laser one at a time.

The subject of assay [7] is SK-Lu-1 cells. Nature of the assay: Cell cycle analysis by flow cytometry. Format: cell-based, human. The conditions noted are these: 24 h. In outline:
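Log-phase SK-LU-1 cells (3 × 10^5 per 25 cm2 flask) treated 24 h with test compound at 0.08, 0.16 or 0.32 μM. Controls: DMSO 0.05%, ellipticine 1.3 μM, vincristine 0.4 and 4 μM. Cells were PBS-washed and fixed in ice-cold 70% ethanol at −20 °C for 2 h. They were then treated with RNase A (1 mg mL−1, 37 °C, 15 min), stained with PI for 30 min and analysed by flow cytometry.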

The subject of assay [8] is human embryonic kidney (HEK-293, ATCC number CRL-1573) cell line. The conditions noted are these: read-out: IC50 Hek-293; non-cancerous Hek-293 cells; cited from earlier work.
For assay [9], the system named is breast (MCF7, HTB-22™) cancer cell line. The conditions noted are these: read-out: IC50 MCF7; MCF7 cells; cited from earlier work.
Assay [10] concerns SK-Lu-1 cells. The conditions noted are these: read-out: IC50 SK-Lu-1; cited from earlier work.
Assay [11] has as its system epidermoid carcinoma (KB, ATCC number CCL-17). The conditions noted are these: read-out: IC50 KB; KB cells; cited from earlier work.
Assay [12] has as its system hepatocellular carcinoma (HepG2, ATCC number HB-8065). The conditions noted are these: read-out: IC50 HepG2; HepG2 cells; cited from earlier work.

Structures are written as SMILES. Read-outs that look alike come from different tables or passages of the source.

With `O=C1OCC2=C1C(c1cccnc1)C1=C(N2)C(=O)c2ccccc2C1=O` (centres unmarked) [5n, 11-(Pyridin-3-yl)-4,11-dihydrobenzo[g]furo[3,4-b]quinoline-1,5,10(3H)-trione], the IC50 in [1] is 620 ± 10 nM; in assay [2] it was 610 ± 20 nM; in assay [3], 1810 ± 50 nM; in assay [4] it was 1960 ± 40 nM; in [5], over 2500 nM.

For `N#Cc1ccc(C2C3=C(COC3=O)NC3=C2C(=O)c2ccccc2C3=O)cc1` (centres unmarked) [5k, 4-(1,5,10-Trioxo-1,3,4,5,10,11-hexahydrobenzo[g]furo[3,4-b]quinolin-11-yl)benzonitrile], the IC50 in assay [1] is over 2500 nM; in assay [2], 2030 ± 50 nM; in assay [3], over 20000 nM; in [4], over 2500 nM; in assay [5], over 2500 nM.

With `O=C1OCC2=C1C(c1ccc(O)cc1)C1=C(N2)C(=O)c2ccccc2C1=O` (centres unmarked) [5i, 11-(4-Hydroxyphenyl)-4,11-dihydrobenzo[g]furo[3,4-b]quinoline-1,5,10(3H)-trione], the IC50 in assay [1] was over 2500 nM; in assay [2], 1590 ± 30 nM; in [3], 6460 ± 150 nM; in assay [4], 2230 ± 60 nM; in assay [5], over 2500 nM.

Take `O=C1OCC2=C1C(c1ccc([N+](=O)[O-])cc1)C1=C(N2)C(=O)c2ccccc2C1=O` (centres unmarked) [5j, 11-(4-Nitrophenyl)-4,11-dihydrobenzo[g]furo[3,4-b]quinoline-1,5,10(3H)-trione]: the IC50 in assay [1] was over 2500 nM; in assay [2], 1120 ± 40 nM; in assay [3], 7170 ± 160 nM; in assay [4] it was over 2500 nM; in assay [5] it was over 2500 nM.

`Cc1c2ccncc2c(C)c2c1[nH]c1ccccc12` [Ellipticine, reference compound]: in the assay on SK-Lu-1 cells [6] (SK-LU-1, 1.3 μM), the “% Necrotic cells” value was 3.00%, the “% Late apoptosis cells” value is recorded as 25.71%, the “% Early apoptosis cells” value stood at 28.22% and the “% Total apoptosis cells” value is given as 53.93%. The IC50 in [1] stood at 1150 ± 10 nM. In addition, the IC50 in [2] came out at 1600 ± 20 nM. Moreover, in the assay with SK-Lu-1 cells [7] (SK-LU-1, 1.3 μM), the “Percentage of cell by phases, % G0/G1” value is listed as 10.09%; the “Percentage of cell by phases, % G2/M” value worked out at 71.29%; the “Percentage of cell by phases, % S” value turned out to be 12.52%. In addition, the IC50 in assay [3] stood at 6180 ± 110 nM. Also, the IC50 in [4] was 1820 ± 30 nM. In addition, the IC50 in assay [5] is 1510 ± 50 nM.

As for `O=C1OCC2=C1C(c1ccc(Br)cn1)C1=C(N2)C(=O)c2ccccc2C1=O` (centres unmarked) [5o, 11-(5-Bromopyridin-2-yl)-4,11-dihydrobenzo[g]furo[3,4-b]quinoline-1,5,10(3H)-trione], the IC50 in assay [1] is over 2500 nM; in assay [2] it was over 2500 nM; in assay [3], over 20000 nM; in [4] it was over 2500 nM; in assay [5], over 2500 nM.

As for `COc1ccc(C2C3=C(COC3=O)NC3=C2C(=O)c2ccccc2C3=O)cc1OC` (centres unmarked) [5l, 11-(3,4-Dimethoxyphenyl)-4,11-dihydrobenzo[g]furo[3,4-b]quinoline-1,5,10(3H)-trione], the IC50 came to 520 ± 20 nM in [1]; 1100 ± 20 nM in assay [2]; 2230 ± 80 nM in [3]; 2280 ± 70 nM in assay [4]; 530 ± 20 nM in [5].

As to `CC[C@]1(O)C[C@H]2CN(CCc3c([nH]c4ccccc34)[C@@](C(=O)OC)(c3cc4c(cc3OC)N(C=O)[C@H]3[C@@](O)(C(=O)OC)[C@H](OC(C)=O)[C@]5(CC)C=CCN6CC[C@]43[C@@H]65)C2)C1` [Vincristine, reference compound], in the assay with SK-Lu-1 cells [6] (SK-LU-1, 0.4 μM), the “% Necrotic cells” value was found to be 4.15%, the “% Late apoptosis cells” value is listed as 3.66%, the “% Early apoptosis cells” value was 15.13% and the “% Total apoptosis cells” value came out at 18.79%. In the assay with SK-Lu-1 cells [6] (SK-LU-1, 4.0 μM), the “% Necrotic cells” value was 3.62%, the “% Late apoptosis cells” value is reported as 4.71%, the “% Early apoptosis cells” value was 19.93% and the “% Total apoptosis cells” value was determined as 24.64%. Further, in the assay on SK-Lu-1 cells [7] (SK-LU-1, 0.4 μM), the “Percentage of cell by phases, % G0/G1” value was determined as 52.28%; the “Percentage of cell by phases, % G2/M” value is reported as 6.72%; the “Percentage of cell by phases, % S” value is 38.19%. In addition, in the assay on SK-Lu-1 cells [7] (SK-LU-1, 4.0 μM), the “Percentage of cell by phases, % G0/G1” value is given as 0.07%; the “Percentage of cell by phases, % G2/M” value is listed as 82.57%; the “Percentage of cell by phases, % S” value stood at 13.93%.

Take `O=C1OCC2=C1C(c1ccccc1)C1=C(N2)C(=O)c2ccccc2C1=O` (centres unmarked) [5d, 11-(Phenyl)-4,11-dihydrobenzo[g]furo[3,4-b]quinoline-1,5,10(3H)-trione]: the IC50 is 1340 ± 10 nM in [8]; 1980 ± 40 nM in assay [9]; under 44 nM in the assay with SK-Lu-1 cells [10]; 1540 ± 10 nM in assay [11]; under 44 nM in [12].

Consider `COc1cc(C2C3=C(COC3=O)NC3=C2C(=O)c2ccccc2C3=O)cc(OC)c1OC` (centres unmarked) [5m, 11-(3,4,5-Trimethoxyphenyl)-4,11-dihydrobenzo[g]furo[3,4-b]quinoline-1,5,10(3H)-trione], for which the IC50 in assay [1] was 20 ± 10 nM; in [2] it was 620 ± 20 nM; in assay [3], 30 ± 10 nM; in [4] it was 120 ± 30 nM; in [5] it was 20 ± 10 nM.

Turning to `O=C1OCC2=C1C(c1ccccc1O)C1=C(N2)C(=O)c2ccccc2C1=O` (centres unmarked) [5h, 11-(2-Hydroxyphenyl)-4,11-dihydrobenzo[g]furo[3,4-b]quinoline-1,5,10(3H)-trione], the IC50 in assay [1] is 570 ± 20 nM; in [2] it was 430 ± 10 nM; in [3] it was 2030 ± 60 nM; in assay [4], 1610 ± 30 nM; in assay [5], 630 ± 20 nM.

One may read the IC50 as the concentration at which inhibition is half-maximal.

The values above are taken from paper PMC9361925 (RSC Advances, 2022).
